Test results published in the M2OR odorant receptor database.

How the values were obtained:
Conditions in all cases: stereoisomer not certain
UniProt E9PVX1 = target: T1, UniProt E9PVX1
T1 sequence (whole entry): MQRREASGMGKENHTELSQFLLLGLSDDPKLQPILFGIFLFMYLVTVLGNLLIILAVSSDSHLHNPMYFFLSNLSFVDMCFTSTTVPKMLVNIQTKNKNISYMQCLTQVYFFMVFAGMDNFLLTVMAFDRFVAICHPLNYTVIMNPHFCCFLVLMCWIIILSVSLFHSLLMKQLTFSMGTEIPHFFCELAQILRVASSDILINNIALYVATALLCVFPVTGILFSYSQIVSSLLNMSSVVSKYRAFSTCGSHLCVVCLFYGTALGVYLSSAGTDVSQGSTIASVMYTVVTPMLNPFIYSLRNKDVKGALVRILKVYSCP
Method in brief: (§1)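 Transient luciferase assays in mammalian cell lines were common, though methods varied by source. The values come from published papers and their supplementary material, with extra details from the original authors when needed. Responsive refers to a measured signal the original authors judged statistically different from baseline, and non-responsive (inactive) to the remainder.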

UniProt E9PZ66 = target: T2, UniProt E9PZ66
T2 sequence (whole entry): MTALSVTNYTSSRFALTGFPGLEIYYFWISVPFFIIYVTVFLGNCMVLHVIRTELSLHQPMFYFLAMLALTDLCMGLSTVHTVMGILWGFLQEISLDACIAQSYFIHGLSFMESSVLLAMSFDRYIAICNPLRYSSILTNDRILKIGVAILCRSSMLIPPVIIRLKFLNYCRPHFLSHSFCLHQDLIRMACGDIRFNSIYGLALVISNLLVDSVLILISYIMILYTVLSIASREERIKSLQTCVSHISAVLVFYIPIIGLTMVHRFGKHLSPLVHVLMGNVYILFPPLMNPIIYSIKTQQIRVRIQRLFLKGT
Method in brief: as §1

UniProt E9Q4X7 = target: T3, UniProt E9Q4X7
T3 sequence (whole entry): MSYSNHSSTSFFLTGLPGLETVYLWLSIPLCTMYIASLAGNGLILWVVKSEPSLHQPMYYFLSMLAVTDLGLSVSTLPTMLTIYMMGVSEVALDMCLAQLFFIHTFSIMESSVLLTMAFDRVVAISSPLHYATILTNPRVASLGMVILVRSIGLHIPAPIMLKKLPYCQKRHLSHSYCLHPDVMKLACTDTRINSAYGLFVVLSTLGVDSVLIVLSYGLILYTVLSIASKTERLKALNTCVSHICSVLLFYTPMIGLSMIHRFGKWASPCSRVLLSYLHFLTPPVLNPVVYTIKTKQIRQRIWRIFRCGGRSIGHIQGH
Method in brief: as §1

UniProt E9Q546 = target: T4, UniProt E9Q546
T4 sequence (whole entry): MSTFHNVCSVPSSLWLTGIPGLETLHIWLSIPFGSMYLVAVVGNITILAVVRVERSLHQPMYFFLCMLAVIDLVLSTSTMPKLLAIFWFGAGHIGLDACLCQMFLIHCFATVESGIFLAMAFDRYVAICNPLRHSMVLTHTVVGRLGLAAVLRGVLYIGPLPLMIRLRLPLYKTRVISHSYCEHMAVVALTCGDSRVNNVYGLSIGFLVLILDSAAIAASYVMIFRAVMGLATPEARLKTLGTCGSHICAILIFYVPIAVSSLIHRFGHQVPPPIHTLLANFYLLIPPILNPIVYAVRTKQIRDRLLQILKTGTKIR
Method in brief: as §1

UniProt E9Q6Z7 = target: T5, UniProt E9Q6Z7
T5 sequence (whole entry): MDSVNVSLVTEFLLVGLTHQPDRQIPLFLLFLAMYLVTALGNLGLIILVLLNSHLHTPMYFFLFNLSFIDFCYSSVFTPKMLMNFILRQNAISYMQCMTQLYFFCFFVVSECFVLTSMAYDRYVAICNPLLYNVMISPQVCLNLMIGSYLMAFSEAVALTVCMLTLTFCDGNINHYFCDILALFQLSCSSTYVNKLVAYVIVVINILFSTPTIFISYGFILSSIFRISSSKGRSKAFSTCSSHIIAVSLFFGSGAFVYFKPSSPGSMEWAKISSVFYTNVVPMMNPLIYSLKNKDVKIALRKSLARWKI
Method in brief: as §1

UniProt L7N210 = target: T6, UniProt L7N210
T6 sequence (whole entry): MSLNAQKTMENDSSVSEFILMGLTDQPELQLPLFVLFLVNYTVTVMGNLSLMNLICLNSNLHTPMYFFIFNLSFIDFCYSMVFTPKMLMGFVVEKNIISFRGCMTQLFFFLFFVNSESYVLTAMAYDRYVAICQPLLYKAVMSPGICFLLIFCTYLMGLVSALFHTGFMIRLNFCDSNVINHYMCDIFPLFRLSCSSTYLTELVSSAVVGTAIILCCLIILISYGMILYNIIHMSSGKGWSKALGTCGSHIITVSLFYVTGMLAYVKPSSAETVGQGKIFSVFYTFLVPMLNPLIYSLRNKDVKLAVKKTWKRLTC
Method in brief: as §1

UniProt Q3KPB0 = target: T7, UniProt Q3KPB0
T7 sequence (whole entry): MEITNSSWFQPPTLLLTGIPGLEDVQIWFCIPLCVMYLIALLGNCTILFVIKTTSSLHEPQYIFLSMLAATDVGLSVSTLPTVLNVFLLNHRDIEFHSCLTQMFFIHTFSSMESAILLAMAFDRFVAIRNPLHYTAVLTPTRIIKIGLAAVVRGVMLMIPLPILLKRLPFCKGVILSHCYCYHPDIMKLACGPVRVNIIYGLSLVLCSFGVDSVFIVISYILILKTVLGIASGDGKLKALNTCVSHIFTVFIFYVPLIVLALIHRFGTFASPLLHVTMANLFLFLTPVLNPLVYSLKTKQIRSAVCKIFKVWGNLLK
Method in brief: as §1

UniProt Q3U0P3 = target: T8, UniProt Q3U0P3
T8 sequence (whole entry): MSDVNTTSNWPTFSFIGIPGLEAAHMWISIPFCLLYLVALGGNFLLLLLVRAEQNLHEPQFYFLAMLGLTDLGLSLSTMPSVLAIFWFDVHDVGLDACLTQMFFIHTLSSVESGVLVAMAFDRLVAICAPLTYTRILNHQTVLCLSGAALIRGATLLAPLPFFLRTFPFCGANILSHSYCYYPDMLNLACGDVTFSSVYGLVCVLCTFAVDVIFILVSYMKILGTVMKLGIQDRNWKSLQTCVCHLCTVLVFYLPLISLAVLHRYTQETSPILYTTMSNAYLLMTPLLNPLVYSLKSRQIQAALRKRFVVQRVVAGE
Method in brief: as §1

UniProt Q7TQU8 = target: T9, UniProt Q7TQU8
T9 sequence (whole entry): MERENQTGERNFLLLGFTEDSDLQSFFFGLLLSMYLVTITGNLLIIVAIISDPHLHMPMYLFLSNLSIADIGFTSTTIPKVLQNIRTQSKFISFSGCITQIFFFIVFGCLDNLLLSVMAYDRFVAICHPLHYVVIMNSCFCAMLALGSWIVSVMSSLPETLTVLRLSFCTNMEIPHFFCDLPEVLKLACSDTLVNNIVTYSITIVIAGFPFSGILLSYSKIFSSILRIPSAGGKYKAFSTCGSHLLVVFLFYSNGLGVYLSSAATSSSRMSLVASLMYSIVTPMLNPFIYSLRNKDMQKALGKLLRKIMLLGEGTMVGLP
Method in brief: as §1

UniProt Q7TR79 = target: T10, UniProt Q7TR79
T10 sequence (whole entry): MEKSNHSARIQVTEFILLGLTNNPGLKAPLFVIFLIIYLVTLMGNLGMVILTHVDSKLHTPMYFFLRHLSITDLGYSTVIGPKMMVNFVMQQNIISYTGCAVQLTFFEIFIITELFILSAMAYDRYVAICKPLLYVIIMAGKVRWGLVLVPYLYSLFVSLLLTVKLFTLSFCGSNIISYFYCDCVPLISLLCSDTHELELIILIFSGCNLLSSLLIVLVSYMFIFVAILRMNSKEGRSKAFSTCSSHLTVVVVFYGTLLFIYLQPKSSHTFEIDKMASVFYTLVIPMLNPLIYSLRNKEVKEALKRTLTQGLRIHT
Method in brief: as §1

UniProt L7MU75 = target: T11, UniProt L7MU75
T11 sequence (whole entry): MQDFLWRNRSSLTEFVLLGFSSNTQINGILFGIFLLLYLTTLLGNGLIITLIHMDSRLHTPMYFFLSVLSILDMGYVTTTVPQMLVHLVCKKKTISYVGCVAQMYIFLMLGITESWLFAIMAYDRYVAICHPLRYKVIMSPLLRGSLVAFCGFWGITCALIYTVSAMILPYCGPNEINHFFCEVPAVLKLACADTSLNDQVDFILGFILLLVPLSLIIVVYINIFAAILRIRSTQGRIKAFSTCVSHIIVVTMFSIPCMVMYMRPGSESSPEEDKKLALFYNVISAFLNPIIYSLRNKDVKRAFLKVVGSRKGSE
Method in brief: as §1

UniProt E9PXN3 = target: UniProt E9PXN3
Method in brief: as §1

UniProt Q7TRM0 = target: UniProt Q7TRM0
Method in brief: as §1

UniProt E9Q9Z6 = target: T12, UniProt E9Q9Z6
T12 sequence (whole entry): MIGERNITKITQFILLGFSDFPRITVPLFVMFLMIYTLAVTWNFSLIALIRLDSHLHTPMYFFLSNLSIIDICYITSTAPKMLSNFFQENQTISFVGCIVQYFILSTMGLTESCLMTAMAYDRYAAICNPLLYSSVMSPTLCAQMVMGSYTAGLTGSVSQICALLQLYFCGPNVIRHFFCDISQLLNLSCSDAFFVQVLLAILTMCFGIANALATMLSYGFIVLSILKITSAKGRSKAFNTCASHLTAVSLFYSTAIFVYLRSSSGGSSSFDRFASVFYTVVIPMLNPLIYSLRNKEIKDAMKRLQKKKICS
Method in brief: as §1
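Note: active if original authors judged signal statistically different from baseline.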

UniProt E9PXN3, sequence (E9PXN3 as listed by the source): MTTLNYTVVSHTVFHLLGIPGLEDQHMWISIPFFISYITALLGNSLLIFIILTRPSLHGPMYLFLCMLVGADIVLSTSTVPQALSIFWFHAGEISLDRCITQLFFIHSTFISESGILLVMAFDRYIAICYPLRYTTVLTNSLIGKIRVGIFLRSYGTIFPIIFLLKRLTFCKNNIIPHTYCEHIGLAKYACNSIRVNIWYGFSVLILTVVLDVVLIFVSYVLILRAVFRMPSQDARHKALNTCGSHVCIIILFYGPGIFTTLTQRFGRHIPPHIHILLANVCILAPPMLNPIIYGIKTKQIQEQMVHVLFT
UniProt Q7TRM0, sequence (Q7TRM0 as listed by the source): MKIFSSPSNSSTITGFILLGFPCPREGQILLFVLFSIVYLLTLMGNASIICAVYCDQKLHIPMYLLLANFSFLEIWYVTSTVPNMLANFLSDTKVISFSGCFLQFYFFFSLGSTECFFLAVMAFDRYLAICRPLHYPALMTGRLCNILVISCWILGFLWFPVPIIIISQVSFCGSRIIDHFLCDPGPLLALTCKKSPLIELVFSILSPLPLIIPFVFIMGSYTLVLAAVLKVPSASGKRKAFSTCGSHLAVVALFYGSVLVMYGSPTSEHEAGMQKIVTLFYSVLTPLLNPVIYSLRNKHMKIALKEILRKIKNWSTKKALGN

SMILES	odorant receptor agonist call (UniProt E9PVX1)	odorant receptor agonist call (UniProt E9PZ66)	odorant receptor agonist call (UniProt E9Q4X7)	odorant receptor agonist call (UniProt E9Q546)	odorant receptor agonist call (UniProt E9Q6Z7)	odorant receptor agonist call (UniProt L7N210)	odorant receptor agonist call (UniProt Q3KPB0)	odorant receptor agonist call (UniProt Q3U0P3)	odorant receptor agonist call (UniProt Q7TQU8)	odorant receptor agonist call (UniProt Q7TR79)	odorant receptor agonist call (UniProt L7MU75)	odorant receptor agonist call (UniProt E9PXN3)	odorant receptor agonist call (UniProt Q7TRM0)	odorant receptor agonist call (UniProt E9Q9Z6)
O=Cc1ccc2c(c1)OCO2	inactive	inactive	inactive	inactive	inactive	active	inactive	inactive	inactive	inactive	–	–	–	–
Oc1ccccc1Br	inactive	inactive	inactive	inactive	inactive	inactive	inactive	inactive	inactive	inactive	inactive	–	–	–
CC(C=O)Cc1ccc2c(c1)OCO2 (stereo unspecified)	inactive	inactive	inactive	inactive	inactive	active	inactive	inactive	inactive	inactive	inactive	–	–	–
O=C(O)CCCCCCCBr	–	–	–	–	–	–	–	–	–	–	–	inactive	inactive	–
OCc1ccc2c(c1)OCO2	inactive	inactive	inactive	inactive	inactive	inactive	inactive	inactive	inactive	inactive	inactive	–	–	–
CC(=O)c1cc(C(C)(C)C)cc2c1CCC2(C)C	–	–	–	–	–	–	–	–	–	–	–	–	–	inactive
